# ChEMBL document CHEMBL1221376, “Identification and optimization of novel 2-(4-oxo-2-aryl-quinazolin-3(4H)-yl)acetamide vasopressin V3 (V1b) receptor antagonists” (Bioorg Med Chem Lett, 2010)
# Target: T1, Oxytocin receptor (Homo sapiens, UniProt P30559)
# T1 sequence (P30559 whole entry): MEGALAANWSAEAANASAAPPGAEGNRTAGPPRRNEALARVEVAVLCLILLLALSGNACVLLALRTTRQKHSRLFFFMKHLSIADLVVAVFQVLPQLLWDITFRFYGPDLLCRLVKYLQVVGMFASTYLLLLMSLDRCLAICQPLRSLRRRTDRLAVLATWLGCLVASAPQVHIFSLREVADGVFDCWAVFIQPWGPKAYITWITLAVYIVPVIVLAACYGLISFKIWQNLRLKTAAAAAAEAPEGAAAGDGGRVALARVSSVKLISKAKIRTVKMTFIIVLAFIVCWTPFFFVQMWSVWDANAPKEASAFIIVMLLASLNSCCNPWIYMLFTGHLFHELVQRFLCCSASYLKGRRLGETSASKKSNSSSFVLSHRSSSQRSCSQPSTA
# Assay: Displacement of [3H]oxytocin from human oxytocin receptor
row,IC50,SMILES
1,> 100 µM,O=C(Cn1c(-c2ccccc2)nc2ccc(OCCCN3CCOCC3)cc2c1=O)NCC1CC1

# Target: Vasopressin V1a receptor (Homo sapiens) (UniProt P37288)
# Assay: Displacement of [3H]AVP from human vasopressin V1a receptor at 5 uM
# In short: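 Membrane binding using membranes from CHO cells stably expressing human V1a receptor, with 5 nM [3H]-AVP (final) and test compound in 50 mM Tris–HCl pH 7.4, 5 mM MgCl2, 1 mg/mL BSA and 0.5% DMSO. Incubated 60 min at room temperature, then rapid filtration over polyethylenimine-soaked GF/B filters. Filters washed with ice-cold Tris–HCl, dried 30 min at 55 °C, scintillation counted.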
# Chain of Vasopressin V1a receptor (Homo sapiens) (P37288 whole entry, looked up): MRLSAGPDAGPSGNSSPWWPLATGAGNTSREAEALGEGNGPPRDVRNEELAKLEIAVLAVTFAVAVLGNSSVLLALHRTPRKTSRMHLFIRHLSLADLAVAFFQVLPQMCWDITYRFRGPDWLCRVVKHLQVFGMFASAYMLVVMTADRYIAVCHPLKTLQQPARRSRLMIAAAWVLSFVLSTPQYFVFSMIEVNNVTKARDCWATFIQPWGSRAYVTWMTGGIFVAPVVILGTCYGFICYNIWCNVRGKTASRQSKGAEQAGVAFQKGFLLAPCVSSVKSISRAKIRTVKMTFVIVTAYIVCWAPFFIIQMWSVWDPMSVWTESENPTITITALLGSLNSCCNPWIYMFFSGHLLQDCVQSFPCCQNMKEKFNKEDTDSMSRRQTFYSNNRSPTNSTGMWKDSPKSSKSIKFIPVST
row,inhibition,SMILES
1,6%,O=C(Cn1c(-c2ccccc2)nc2ccc(OCCCN3CCOCC3)cc2c1=O)NCC1CC1

# Target: T2, Vasopressin V1b receptor (Rattus norvegicus, UniProt P48974)
# T2 sequence (P48974 whole entry): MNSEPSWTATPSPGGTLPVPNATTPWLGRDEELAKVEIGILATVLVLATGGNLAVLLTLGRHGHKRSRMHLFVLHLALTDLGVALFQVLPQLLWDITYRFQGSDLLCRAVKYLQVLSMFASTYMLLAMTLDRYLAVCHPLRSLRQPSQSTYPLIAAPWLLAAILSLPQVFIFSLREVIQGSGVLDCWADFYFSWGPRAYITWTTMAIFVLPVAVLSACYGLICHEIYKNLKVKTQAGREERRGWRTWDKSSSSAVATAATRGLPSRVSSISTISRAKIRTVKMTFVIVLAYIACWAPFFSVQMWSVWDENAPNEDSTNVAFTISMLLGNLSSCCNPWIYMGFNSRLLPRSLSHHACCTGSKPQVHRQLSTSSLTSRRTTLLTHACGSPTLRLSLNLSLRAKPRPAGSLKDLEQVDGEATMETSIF
# Assay: Displacement of [3H]AVP from rat vasopressin V3 receptor
row,IC50,SMILES
1,0.21 µM,O=C(Cn1c(-c2ccccc2)nc2ccc(OCCCN3CCOCC3)cc2c1=O)NCC1CC1

# Target: T3, Vasopressin V1b receptor (Homo sapiens, UniProt P47901)
# T3 sequence (P47901 whole entry): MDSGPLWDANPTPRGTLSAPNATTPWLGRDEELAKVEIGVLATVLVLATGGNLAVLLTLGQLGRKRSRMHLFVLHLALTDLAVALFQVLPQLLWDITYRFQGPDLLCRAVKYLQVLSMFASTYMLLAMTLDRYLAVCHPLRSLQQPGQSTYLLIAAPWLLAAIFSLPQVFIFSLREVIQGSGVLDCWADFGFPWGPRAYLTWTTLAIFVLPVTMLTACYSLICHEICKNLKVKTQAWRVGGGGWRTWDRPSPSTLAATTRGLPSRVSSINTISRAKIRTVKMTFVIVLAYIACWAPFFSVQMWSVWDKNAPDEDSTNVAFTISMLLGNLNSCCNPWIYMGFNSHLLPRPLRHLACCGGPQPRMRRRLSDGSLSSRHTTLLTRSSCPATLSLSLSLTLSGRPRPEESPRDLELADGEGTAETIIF
# Assay: Displacement of [3H]AVP from human vasopresin3 receptor expressed in CHO cells
# Type: cell-based
# In short: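 Whole-cell binding on CHO cells stably expressing human V3 (V1b) receptor, grown at 37 °C with 5% CO2. Cells seeded at 30,000 per well, cultured overnight at 37 °C, then washed twice with PBS. Serially diluted compounds plus 5 nM [3H]-AVP (final) in PBS with 10 mM MgCl2, 0.1% BSA and 1% DMSO, 30 min at room temperature. Washed, air dried, scintillation counted.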
row,IC50,SMILES
1,0.71 µM,COC1CCN(CCCOc2ccc3nc(-c4ccccc4)n(CC(=O)NCC4CC4)c(=O)c3c2)CC1
2,1.7 µM,CN1CCN(CCCOc2ccc3nc(-c4ccccc4)n(CC(=O)NCC4CC4)c(=O)c3c2)CC1
3,0.12 µM,O=C(Cn1c(-c2ccccc2)nc2ccc(OCCCN3CCOCC3)cc2c1=O)NCC1CC1
4,1.1 µM,O=C(Cn1c(-c2ccccc2)nc2ccc(OCCCN3CCC(O)CC3)cc2c1=O)NCC1CC1
5,> 30 µM,NCCCCOc1ccc2nc(-c3ccccc3)n(CC(=O)NCC3CC3)c(=O)c2c1
6,7.6 µM,CNCCCOc1ccc2nc(-c3ccccc3)n(CC(=O)NCC3CC3)c(=O)c2c1
7,2.1 µM,CC(C)C[C@H](N)COc1ccc2nc(-c3ccccc3)n(CC(=O)NCC3CC3)c(=O)c2c1
8,> 30 µM,NCCCCCOc1ccc2nc(-c3ccccc3)n(CC(=O)NCC3CC3)c(=O)c2c1
9,1.8 µM,O=C(Cn1c(-c2ccccc2)nc2ccc(OCCCN3CCCC3)cc2c1=O)NCC1CC1
10,4.8 µM,CN1CCN(CCCCOc2ccc3nc(-c4ccccc4)n(CC(=O)NCC4CC4)c(=O)c3c2)CC1
11,0.31 µM,O=C(Cn1c(-c2ccccc2)nc2ccc(OCCCN3CCCCC3)cc2c1=O)NCC1CC1
12,> 100 µM,O=C(CCc1ccc(O)cc1)NCCOc1ccc2nc(-c3ccccc3)n(CC(=O)NCC3CC3)c(=O)c2c1
13,> 100 µM,O=C(Cn1c(-c2ccccc2)nc2ccc(O)cc2c1=O)NCC1CC1
14,3.6 µM,NCCCOc1ccc2nc(-c3ccccc3)n(CC(=O)NCC3CC3)c(=O)c2c1
15,0.2 µM,CC(C)C[C@@H](COc1ccc2nc(-c3ccccc3)n(CC(=O)NCC3CC3)c(=O)c2c1)NC(=O)[C@@H](N)Cc1ccc(O)cc1
16,4 µM,NCCOc1ccc2nc(-c3ccccc3)n(CC(=O)NCC3CC3)c(=O)c2c1
17,3.8 µM,CCN(CC)CCCOc1ccc2nc(-c3ccccc3)n(CC(=O)NCC3CC3)c(=O)c2c1
18,22 µM,CN1CCN(CCOc2ccc3nc(-c4ccccc4)n(CC(=O)NCC4CC4)c(=O)c3c2)CC1
19,25.8 µM,O=C(Cn1c(-c2ccccc2)nc2ccc(OCCCN3CCNCC3)cc2c1=O)NCC1CC1
20,> 100 µM,NCCCCCCOc1ccc2nc(-c3ccccc3)n(CC(=O)NCC3CC3)c(=O)c2c1
21,0.34 µM,O=C(Cn1c(-c2ccccc2)nc2ccc(OCCCN3CCCCCC3)cc2c1=O)NCC1CC1
22,30.5 µM,NCC(=O)NCCOc1ccc2nc(-c3ccccc3)n(CC(=O)NCC3CC3)c(=O)c2c1
23,5.1 µM,CC(C)C[C@@H](COc1ccc2nc(-c3ccccc3)n(CC(=O)NCC3CC3)c(=O)c2c1)NC(=O)CN

# Target: Vasopressin V2 receptor (Homo sapiens, UniProt P30518)
# Assay: Displacement of [3H]AVP from human vasopressin V2 receptor
# Chain of Vasopressin V2 receptor (P30518 whole entry): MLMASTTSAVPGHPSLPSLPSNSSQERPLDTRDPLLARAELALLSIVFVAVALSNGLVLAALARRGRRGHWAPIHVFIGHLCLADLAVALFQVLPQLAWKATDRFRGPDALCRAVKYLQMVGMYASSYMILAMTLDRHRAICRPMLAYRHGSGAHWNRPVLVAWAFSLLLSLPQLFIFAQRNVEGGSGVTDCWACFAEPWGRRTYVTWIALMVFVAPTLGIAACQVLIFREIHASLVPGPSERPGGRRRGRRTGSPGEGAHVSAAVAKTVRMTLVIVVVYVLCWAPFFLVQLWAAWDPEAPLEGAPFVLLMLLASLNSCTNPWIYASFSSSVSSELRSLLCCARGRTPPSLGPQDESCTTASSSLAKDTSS
row,IC50,SMILES
1,> 100 µM,O=C(Cn1c(-c2ccccc2)nc2ccc(OCCCN3CCOCC3)cc2c1=O)NCC1CC1
